pIC50: −log10 of the molar value. The source made the active and inactive calls. The calls are words filed in the database; no cut-off is given here. Non-standard residues stand in square brackets, D forms with d. Residues, ends and D or L forms follow the SMILES beside them. dTrp(2-Me) = Cc1[nH]c2ccccc2c1C[C@@H](N)C(=O)O
What was measured:
Platelet glycoprotein 4 [1] = molecular target: T1, Platelet glycoprotein 4 (Homo sapiens, UniProt P16671); assay: Antagonist activity at human CD36-oxLDL binding at 10 ug/mL after 2 hrs by ELISA
Platelet glycoprotein 4 [2] = molecular target: T1, Platelet glycoprotein 4; assay: Antagonist activity at human CD36 expressed in insect Sf9 cells assessed as inhibition of DiL-acetylated LDL uptake at 10 ug/ml after 5 hrs by fluorometric analysis; assay type: functional
In short: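 Sf9 cells in Grace's medium with 10% heat-inactivated FBS at 27 °C, plated at 6.0×10⁵ cells/well, infected 1 h with recombinant hCD36 or wild-type baculovirus, then refed. After two days, washed into Grace/0.5% BSA. Compound added from DMSO for 1 h at 27 °C, then DiI-AcLDL.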

Platelet glycoprotein 4 [3] = molecular target: T1, Platelet glycoprotein 4; assay: Antagonist activity at human CD36-oxLDL binding at 10 uM after 2 hrs by ELISA
Platelet glycoprotein 4 [4] = molecular target: T1, Platelet glycoprotein 4; assay: Antagonist activity at human CD36-oxLDL binding after 2 hrs by ELISA
In short: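 Plate wells coated with oxLDL at 4 °C for 8–12 h, washed with PBS and blocked in PBS/1% BSA for 1–2 h at 4 °C. His-tagged CD36 or vector control protein added for 1 h at 4 °C, then compound or hexarelin, incubated 2 h.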

T1 sequence (P16671 whole entry): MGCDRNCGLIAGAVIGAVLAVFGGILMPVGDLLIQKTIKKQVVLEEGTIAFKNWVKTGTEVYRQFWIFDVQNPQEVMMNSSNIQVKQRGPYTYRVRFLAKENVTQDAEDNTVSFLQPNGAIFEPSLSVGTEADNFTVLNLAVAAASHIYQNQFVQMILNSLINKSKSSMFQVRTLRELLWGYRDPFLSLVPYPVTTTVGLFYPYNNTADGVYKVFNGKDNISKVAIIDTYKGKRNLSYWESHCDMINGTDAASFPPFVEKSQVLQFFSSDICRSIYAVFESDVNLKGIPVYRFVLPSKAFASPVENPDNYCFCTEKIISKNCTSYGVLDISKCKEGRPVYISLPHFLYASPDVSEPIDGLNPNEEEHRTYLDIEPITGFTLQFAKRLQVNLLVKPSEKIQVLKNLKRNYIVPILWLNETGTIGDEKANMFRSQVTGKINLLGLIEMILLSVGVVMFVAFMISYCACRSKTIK

| Structure (SMILES) | inhibition (Platelet glycoprotein 4 [1]) | inhibition (Platelet glycoprotein 4 [2]) | inhibition (Platelet glycoprotein 4 [3]) | pIC50 (Platelet glycoprotein 4 [4]) |
| --- | --- | --- | --- | --- |
| Oc1ccc2cc[n+](CCc3ccccc3F)cc2c1 | 21.7% | – | – | – |
| COc1cc2c[n+](CCc3cccc(Cl)c3)c(O)cc2cc1O | 33.2% | – | – | – |
| COc1ccc(CC[n+]2ccc3cc(O)c(OC)cc3c2)cc1 | 76.3% | Active | – | – |
| COc1cc2c[n+](CCc3cccc(Cl)c3)ccc2cc1O | 33.6% | – | – | – |
| COc1cc2c[n+](CCc3ccccc3C)c(O)cc2cc1O | < 10% | – | – | – |
| COc1cc2cc[n+](CCc3cccc(F)c3)cc2cc1OC | 20.9% | – | – | – |
| Cc1[nH]c2ccccc2c1C[C@@H](NC(=O)[C@@H](N)Cc1c[nH]cn1)C(=O)N[C@@H](C)C(=O)N[C@@H](Cc1c[nH]c2ccccc12)C(=O)N[C@H](Cc1ccccc1)C(=O)N[C@@H](CCCCN)C(N)=O (H-H[dTrp(2-Me)]AW[dF]K-NH2) | – | – | 37.6% | – |
| COc1ccc2cc[n+](CCc3ccccc3)cc2c1OC | < 10% | – | – | – |
| COc1ccc2cc[n+](CCc3ccccc3C)cc2c1OC | 46.6% | Active | – | 5.36 |
| COc1cc2cc[n+](CCc3cccc(C(F)(F)F)c3)cc2cc1OC | < 10% | – | – | – |
| COc1ccc2cc[n+](CCc3ccc(F)cc3)cc2c1O | 29.6% | – | – | – |
| Oc1ccc2cc[n+](CCc3cccc(C(F)(F)F)c3)cc2c1 | 48.4% | Active | – | 5.47 |
| COc1ccc2cc[n+](CCc3ccccc3)cc2c1 | 47.4% | – | – | – |
| COc1cc2c[n+](CCc3ccc(F)cc3)ccc2cc1O | 42.4% | Active | – | 5.22 |
| COc1cc2cc[n+](CCc3ccccc3)cc2cc1OC | 10% | – | – | – |
| COc1cc2c[n+](CCc3ccccc3)ccc2cc1O | 31% | – | – | – |
| COc1cc2c[n+](CCc3ccc(Cl)cc3)ccc2cc1O | < 10% | – | – | – |
| COc1cc2cc[n+](CCc3ccc(Cl)cc3)cc2cc1OC | < 10% | – | – | – |
| COc1cc2c[n+](CCc3cccc(F)c3)c(O)cc2cc1O | < 10% | – | – | – |
| COc1ccc2cc[n+](CCc3ccc(Cl)cc3)cc2c1OC | 25.4% | – | – | – |
| COc1ccc(CC[n+]2ccc3ccc(O)cc3c2)cc1 | 28.7% | – | – | – |
| COc1ccc(CC[n+]2ccc3cc(OC)c(OC)cc3c2)cc1 | 28.6% | – | – | – |
| COc1ccc2cc[n+](CCc3ccccc3C)cc2c1O | 11.5% | – | – | – |
| COc1ccc2cc[n+](CCc3ccccc3)cc2c1O | 77.9% | Active | – | 6.20 |
| Oc1ccc2cc[n+](CCc3ccccc3)cc2c1 | < 10% | – | – | – |
| COc1ccc2cc[n+](CCc3cccc(F)c3)cc2c1OC | 52.1% | Active | – | 5.16 |
| COc1ccc(CC[n+]2ccc3ccc(OC)c(O)c3c2)cc1 | < 10% | – | – | – |
